Here are results for four molecules from ChEMBL document CHEMBL4371006, “Discovery of N-[4-(Quinolin-4-yloxy)phenyl]benzenesulfonamides as Novel AXL Kinase Inhibitors” (J Med Chem, 2018).

Series [1] has as its target Cyclin-dependent kinase 18 (Homo sapiens, UniProt Q07002). As to the kind of experiment: Binding affinity to PCTK3 in SILAC-labeled human MDA-MB-231 cells lysate by mass spectrometry based kinAffinity assay. The format is subcellular. In a few lines:
(§1)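 MDA-MB-231 lysate applied to KinAffinity matrix of immobilized broadband kinase inhibitors at graded densities to obtain BC50 per target. Competition then run with increasing free compound to give CC50; Kd derived by Cheng-Prusoff. Two competition experiments in parallel to check equilibrium, one with lysate pre-incubated with compound before adding matrix. Quantitation by mass spectrometry.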

For series [2], the system named is MDA-MB-231. As to the kind of experiment: Antimetastatic activity against human MDA-MB-231 cells xenografted in mouse assessed as reduction in lymph node metastasis at 30 mg/kg, ip bid measured 3 times per week starting at day 12 by hematoxylin and eosin staining based assay relative to control. It counts as functional. Also on record: scale not given: the % may be the effect or the level left. In a few lines:
(§2)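 Female SCID/Beige mice inoculated with 2 x 10^6 MDA-MB-231 cells in HBSS:Matrigel (1:1) into third mammary fat pad under ketamine/xylazine. Test agent 30 mg/kg ip twice daily (12 h apart) in PEG400/H2O 70:30, or paclitaxel 10 mg/kg iv three times weekly; 10 mice/group. Tumors measured three times weekly from day 12; lungs and lymph nodes excised, formalin-fixed, nodes H&E-scored (mean ± SEM).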
In general terms: In xenograft studies the graft and the host belong to different species.

The target in series [3] is Delta(3,5)-Delta(2,4)-dienoyl-CoA isomerase, mitochondrial (Homo sapiens, UniProt Q13011). As to the kind of experiment: Binding affinity to ECH1 in SILAC-labeled human MDA-MB-231 cells lysate by mass spectrometry based kinAffinity assay. It counts as subcellular. The essentials:
(§3)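 Chemical proteomics: MDA-MB-231 lysate bound to matrix of immobilized broad kinase inhibitors at several densities (BC50), then competed with increasing free compound (CC50); proteins quantified by mass spectrometry, Kd via Cheng-Prusoff. Two competition formats run in parallel to check equilibrium.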

Series [4] relates to MDA-MB-231. In words: Antitumor activity against human MDA-MB-231 cells xenografted in mouse assessed as tumor growth inhibition at 30 mg/kg, ip bid measured 3 times per week starting at day 12. It counts as functional, organism-based. In a few lines:
as §2

The target of series [5] is Serine/threonine-protein kinase SIK3 (Homo sapiens, UniProt Q9Y2K2). As to the kind of experiment: Binding affinity to QSK in SILAC-labeled human MDA-MB-231 cells lysate by mass spectrometry based kinAffinity assay. It counts as subcellular. In a few lines:
as §1

Series [6] concerns the target Protein-tyrosine kinase 2-beta (Homo sapiens, UniProt Q14289). In words: Binding affinity to PYK2 in SILAC-labeled human MDA-MB-231 cells lysate by mass spectrometry based kinAffinity assay. It counts as subcellular. In a few lines:
as §1

The target of series [7] is Tyrosine-protein kinase Tec (Homo sapiens, UniProt P42680). As to the kind of experiment: Binding affinity to TEC in SILAC-labeled human MDA-MB-231 cells lysate by mass spectrometry based kinAffinity assay. It counts as subcellular. The essentials: as §1
Tyrosine-protein kinase Tec, sequence (P42680 whole entry): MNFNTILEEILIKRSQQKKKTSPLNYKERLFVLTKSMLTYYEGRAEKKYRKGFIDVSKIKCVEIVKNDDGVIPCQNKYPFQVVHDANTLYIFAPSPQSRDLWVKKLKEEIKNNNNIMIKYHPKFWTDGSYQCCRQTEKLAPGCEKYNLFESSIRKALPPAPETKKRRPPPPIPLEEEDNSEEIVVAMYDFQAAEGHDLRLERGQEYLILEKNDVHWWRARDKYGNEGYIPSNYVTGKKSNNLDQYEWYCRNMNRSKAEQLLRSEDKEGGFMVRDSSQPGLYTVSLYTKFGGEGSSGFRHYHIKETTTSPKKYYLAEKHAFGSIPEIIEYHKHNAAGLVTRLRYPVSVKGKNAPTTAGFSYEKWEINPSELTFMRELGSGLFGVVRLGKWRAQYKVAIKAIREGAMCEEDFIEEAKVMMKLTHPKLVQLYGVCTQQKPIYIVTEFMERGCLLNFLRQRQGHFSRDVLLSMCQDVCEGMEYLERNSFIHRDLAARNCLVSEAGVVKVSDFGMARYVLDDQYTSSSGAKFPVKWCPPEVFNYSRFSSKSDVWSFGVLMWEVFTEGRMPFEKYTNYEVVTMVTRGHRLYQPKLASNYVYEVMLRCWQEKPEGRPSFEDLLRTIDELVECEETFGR
In series [8] the target is Enoyl-CoA hydratase, mitochondrial (Homo sapiens, UniProt P30084). As to the kind of experiment: Binding affinity to ECHS1 in SILAC-labeled human MDA-MB-231 cells lysate by mass spectrometry based kinAffinity assay. It counts as subcellular. The essentials: as §3
The target in a further series is TGF-beta receptor type-1 (Homo sapiens, UniProt P36897). In words: Binding affinity to TGFBR1 in SILAC-labeled human MDA-MB-231 cells lysate by mass spectrometry based kinAffinity assay. The format is subcellular. The essentials:
as §1

Series [9] addresses Fibroblast growth factor receptor 3 (Homo sapiens) (UniProt P22607). As to the kind of experiment: Inhibition of FGFR3 (unknown origin) using fluorescently-labeled peptide as substrate at 10 uM by IMAP fluorescence polarization assay.
Series [10] addresses Insulin receptor (Homo sapiens) (UniProt P06213). As to the kind of experiment: Inhibition of INSR (unknown origin) using fluorescence labeled peptide as substrate at 10 uM by IMAP assay. In a few lines: (§4)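 IMAP fluorescence-polarization kinase assay at 10 µmol/L compound, run in triplicate by a contract lab. A fluorescently labeled substrate peptide is phosphorylated, then nanoparticles carrying trivalent metal bind the phosphopeptide and slow its rotation. Read-out is fluorescence polarization, expressed as percent inhibition.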

Series [11] has as its target Receptor tyrosine-protein kinase erbB-2 (Homo sapiens) (UniProt P04626). As to the kind of experiment: Inhibition of ERBB2 (unknown origin) using biotinylated peptide as substrate at 10 uM by TR-FRET assay. The essentials: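 HTRF (TR-FRET) kinase assay at 10 µmol/L compound, in triplicate. A biotinylated kinase-specific peptide is phosphorylated. Detection uses a europium cryptate-labeled anti-phospho-residue antibody as donor and XL665-streptavidin as acceptor. Result is percent inhibition.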
A general note: In TR-FRET formats the signal depends on donor and acceptor labels being close together.

Series [12] concerns the target Tyrosine-protein kinase SYK (Homo sapiens) (UniProt P43405). In words: Inhibition of SYK (unknown origin) using fluorescence labeled peptide as substrate at 10 uM by IMAP assay.
The target in series [13] is Receptor tyrosine-protein kinase erbB-2 (Homo sapiens) (UniProt P04626). In words: Inhibition of ERBB2 (unknown origin) using biotinylated peptide as substrate at 10 uM by TR-FRET assay.
Receptor tyrosine-protein kinase erbB-2 (Homo sapiens), sequence (P04626 whole entry): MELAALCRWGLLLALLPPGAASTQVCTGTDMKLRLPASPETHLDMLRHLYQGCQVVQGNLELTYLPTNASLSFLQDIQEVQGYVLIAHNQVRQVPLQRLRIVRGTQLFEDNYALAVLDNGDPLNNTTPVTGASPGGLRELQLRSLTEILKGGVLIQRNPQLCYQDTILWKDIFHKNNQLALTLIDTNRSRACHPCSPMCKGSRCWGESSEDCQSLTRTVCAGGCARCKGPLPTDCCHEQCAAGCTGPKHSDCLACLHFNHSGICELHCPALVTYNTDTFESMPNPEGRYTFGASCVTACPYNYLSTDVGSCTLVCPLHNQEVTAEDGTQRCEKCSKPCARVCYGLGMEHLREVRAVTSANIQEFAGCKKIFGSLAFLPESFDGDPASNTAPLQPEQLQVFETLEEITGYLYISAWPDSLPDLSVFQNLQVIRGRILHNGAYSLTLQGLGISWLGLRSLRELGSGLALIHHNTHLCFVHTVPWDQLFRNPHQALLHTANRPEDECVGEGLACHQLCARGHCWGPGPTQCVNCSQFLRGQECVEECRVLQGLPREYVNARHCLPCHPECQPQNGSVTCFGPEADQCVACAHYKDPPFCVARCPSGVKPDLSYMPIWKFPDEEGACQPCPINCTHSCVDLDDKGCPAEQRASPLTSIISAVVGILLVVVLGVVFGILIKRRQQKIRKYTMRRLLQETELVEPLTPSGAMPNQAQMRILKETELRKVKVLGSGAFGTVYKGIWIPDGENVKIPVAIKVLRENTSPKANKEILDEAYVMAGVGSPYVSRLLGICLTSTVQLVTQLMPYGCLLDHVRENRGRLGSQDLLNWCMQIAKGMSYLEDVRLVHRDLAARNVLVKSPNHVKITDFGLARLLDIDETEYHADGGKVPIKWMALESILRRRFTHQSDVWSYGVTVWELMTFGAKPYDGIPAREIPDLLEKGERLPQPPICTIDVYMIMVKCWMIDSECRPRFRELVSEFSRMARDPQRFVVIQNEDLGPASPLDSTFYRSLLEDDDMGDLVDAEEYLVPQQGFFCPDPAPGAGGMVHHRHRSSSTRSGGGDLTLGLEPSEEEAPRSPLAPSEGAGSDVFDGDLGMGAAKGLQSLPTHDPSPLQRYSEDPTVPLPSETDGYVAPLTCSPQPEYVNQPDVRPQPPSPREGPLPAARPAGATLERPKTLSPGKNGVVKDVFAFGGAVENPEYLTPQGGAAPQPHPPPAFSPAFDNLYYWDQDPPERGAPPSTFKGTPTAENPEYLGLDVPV
In series [14] the target is Serine/threonine-protein kinase B-raf (Homo sapiens) (UniProt P15056). In words: Inhibition of BRAF (unknown origin) at 10 uM by reporter probe displacement binding assay.
Serine/threonine-protein kinase B-raf (Homo sapiens), sequence (P15056 whole entry): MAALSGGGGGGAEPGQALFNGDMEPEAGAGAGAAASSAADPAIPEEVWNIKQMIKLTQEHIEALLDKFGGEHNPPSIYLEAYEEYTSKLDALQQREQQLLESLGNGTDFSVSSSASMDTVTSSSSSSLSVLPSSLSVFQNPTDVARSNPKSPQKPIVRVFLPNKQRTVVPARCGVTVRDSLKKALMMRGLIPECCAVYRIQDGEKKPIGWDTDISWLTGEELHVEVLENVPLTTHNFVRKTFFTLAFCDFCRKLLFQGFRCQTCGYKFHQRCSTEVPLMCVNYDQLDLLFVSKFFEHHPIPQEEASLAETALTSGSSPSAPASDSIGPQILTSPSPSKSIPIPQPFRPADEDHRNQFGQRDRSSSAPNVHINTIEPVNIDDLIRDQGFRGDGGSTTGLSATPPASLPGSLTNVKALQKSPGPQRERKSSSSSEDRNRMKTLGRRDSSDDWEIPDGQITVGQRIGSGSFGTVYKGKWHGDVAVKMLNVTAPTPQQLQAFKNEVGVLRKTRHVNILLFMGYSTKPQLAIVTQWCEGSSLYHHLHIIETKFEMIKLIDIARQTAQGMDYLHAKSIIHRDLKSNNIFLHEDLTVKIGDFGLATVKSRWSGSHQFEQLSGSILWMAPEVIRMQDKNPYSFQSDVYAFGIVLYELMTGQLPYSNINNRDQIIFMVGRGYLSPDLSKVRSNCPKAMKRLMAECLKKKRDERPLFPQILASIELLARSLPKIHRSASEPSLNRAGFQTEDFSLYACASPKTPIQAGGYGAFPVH
Series [15] has as its target Fibroblast growth factor receptor 3 (Homo sapiens) (UniProt P22607). In words: Inhibition of FGFR3 (unknown origin) using fluorescence labeled peptide as substrate at 10 uM by IMAP assay. The essentials: as §4
Series [16] deals with Serine/threonine-protein kinase B-raf (Homo sapiens) (UniProt P15056). As to the kind of experiment: Binding affinity to BRAF (unknown origin) at 10 uM.
Series [17] concerns the target Receptor tyrosine-protein kinase erbB-2 (Homo sapiens) (UniProt P04626). As to the kind of experiment: Binding affinity to ERBB2 (unknown origin) at 10 uM. In a few lines: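 HTRF kinase assay for HER2 at 10 µM compound, triplicate: biotinylated peptide phosphorylated, detected by europium cryptate anti-phospho antibody and streptavidin-XL665 TR-FRET; percent inhibition.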

The target in series [18] is Tyrosine-protein kinase JAK3 (Homo sapiens) (UniProt P52333). In words: Inhibition of JAK3 (unknown origin) using fluorescence labeled peptide as substrate at 10 uM by IMAP assay.
Series [19] concerns the target Receptor-type tyrosine-protein kinase FLT3 (Homo sapiens) (UniProt P36888). In words: Inhibition of FLT3 (unknown origin) using fluorescence labeled peptide as substrate at 10 uM by IMAP assay. The essentials: as §4
Series [20] in a line: Toxicity in mouse allografted with AXL expressing mouse MXT cells assessed as weight loss at 15 mg/kg, ip qd administered 21 consecutive days. The format is organism-based. The following applies: in vivo.
A short description of series [21]: Antitumor activity against AXL expressing mouse MXT cells allografted in mouse assessed as reduction in tumor size at 15 mg/kg, ip qd administered 21 consecutive days relative to control. The format is functional. Also on record: scale not given: the % may be the effect or the level left. The essentials: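 MXT mammary tumor cells implanted subcutaneously, grown to about 125 mm3, then dosed ip once daily for 21 consecutive days at 5 or 15 mg/kg vs vehicle, 7 animals/group; tumor size compared with vehicle after 3 weeks, survival also recorded.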

The nature of series [22]: Antitumor activity against AXL expressing mouse MXT cells allografted in mouse assessed as survival time at 5 mg/kg, ip qd administered 21 consecutive days (reference value: 100%). The format is functional. In a few lines:
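MXT mammary tumour cells implanted subcutaneously and staged to about 125 mm3. Dosing then began: once daily ip for 21 consecutive days, at 5 or 15 mg/kg, alongside a vehicle group, with 7 animals per group. Survival in days was recorded for each animal and given as mean ± SD, and as T/C% against the vehicle group (vehicle = 100%).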

As a reminder, the T/C is the ratio of treated to control.

The source made the active and inactive calls. No cut-off for these calls is given here.

Fibroblast growth factor receptor 3 (Homo sapiens), sequence (P22607 23-806 limits assumed): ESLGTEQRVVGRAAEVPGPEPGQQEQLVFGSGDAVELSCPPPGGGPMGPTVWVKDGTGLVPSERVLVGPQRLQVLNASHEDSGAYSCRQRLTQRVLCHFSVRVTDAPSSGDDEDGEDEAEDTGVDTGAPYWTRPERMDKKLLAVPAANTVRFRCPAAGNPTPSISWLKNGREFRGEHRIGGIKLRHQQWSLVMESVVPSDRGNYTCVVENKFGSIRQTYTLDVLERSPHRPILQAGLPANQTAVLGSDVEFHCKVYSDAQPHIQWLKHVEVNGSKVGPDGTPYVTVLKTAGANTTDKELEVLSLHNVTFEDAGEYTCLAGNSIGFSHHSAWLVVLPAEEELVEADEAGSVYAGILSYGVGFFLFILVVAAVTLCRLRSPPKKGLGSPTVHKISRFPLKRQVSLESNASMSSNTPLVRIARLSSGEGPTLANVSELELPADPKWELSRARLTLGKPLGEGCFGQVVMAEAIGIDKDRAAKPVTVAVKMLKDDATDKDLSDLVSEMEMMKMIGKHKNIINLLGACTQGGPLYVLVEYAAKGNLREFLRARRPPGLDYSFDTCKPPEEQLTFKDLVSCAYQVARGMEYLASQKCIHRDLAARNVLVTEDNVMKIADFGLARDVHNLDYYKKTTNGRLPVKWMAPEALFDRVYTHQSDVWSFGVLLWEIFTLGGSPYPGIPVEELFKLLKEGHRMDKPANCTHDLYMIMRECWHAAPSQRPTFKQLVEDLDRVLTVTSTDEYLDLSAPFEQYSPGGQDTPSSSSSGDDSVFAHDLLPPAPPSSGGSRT
TGF-beta receptor type-1, sequence (P36897 whole entry): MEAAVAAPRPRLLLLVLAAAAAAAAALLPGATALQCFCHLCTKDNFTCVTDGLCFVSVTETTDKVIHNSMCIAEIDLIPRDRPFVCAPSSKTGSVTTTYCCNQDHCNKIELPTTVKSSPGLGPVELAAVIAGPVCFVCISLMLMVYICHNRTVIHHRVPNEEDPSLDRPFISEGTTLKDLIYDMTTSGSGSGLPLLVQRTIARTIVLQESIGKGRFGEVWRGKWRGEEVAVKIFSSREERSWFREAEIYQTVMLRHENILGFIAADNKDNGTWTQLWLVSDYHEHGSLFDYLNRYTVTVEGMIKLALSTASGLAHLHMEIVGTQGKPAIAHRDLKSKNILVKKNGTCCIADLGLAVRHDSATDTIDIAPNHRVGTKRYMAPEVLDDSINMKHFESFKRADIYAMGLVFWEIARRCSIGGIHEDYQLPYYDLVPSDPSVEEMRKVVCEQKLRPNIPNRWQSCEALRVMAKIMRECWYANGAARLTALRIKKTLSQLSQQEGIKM
Protein-tyrosine kinase 2-beta, sequence (Q14289 whole entry): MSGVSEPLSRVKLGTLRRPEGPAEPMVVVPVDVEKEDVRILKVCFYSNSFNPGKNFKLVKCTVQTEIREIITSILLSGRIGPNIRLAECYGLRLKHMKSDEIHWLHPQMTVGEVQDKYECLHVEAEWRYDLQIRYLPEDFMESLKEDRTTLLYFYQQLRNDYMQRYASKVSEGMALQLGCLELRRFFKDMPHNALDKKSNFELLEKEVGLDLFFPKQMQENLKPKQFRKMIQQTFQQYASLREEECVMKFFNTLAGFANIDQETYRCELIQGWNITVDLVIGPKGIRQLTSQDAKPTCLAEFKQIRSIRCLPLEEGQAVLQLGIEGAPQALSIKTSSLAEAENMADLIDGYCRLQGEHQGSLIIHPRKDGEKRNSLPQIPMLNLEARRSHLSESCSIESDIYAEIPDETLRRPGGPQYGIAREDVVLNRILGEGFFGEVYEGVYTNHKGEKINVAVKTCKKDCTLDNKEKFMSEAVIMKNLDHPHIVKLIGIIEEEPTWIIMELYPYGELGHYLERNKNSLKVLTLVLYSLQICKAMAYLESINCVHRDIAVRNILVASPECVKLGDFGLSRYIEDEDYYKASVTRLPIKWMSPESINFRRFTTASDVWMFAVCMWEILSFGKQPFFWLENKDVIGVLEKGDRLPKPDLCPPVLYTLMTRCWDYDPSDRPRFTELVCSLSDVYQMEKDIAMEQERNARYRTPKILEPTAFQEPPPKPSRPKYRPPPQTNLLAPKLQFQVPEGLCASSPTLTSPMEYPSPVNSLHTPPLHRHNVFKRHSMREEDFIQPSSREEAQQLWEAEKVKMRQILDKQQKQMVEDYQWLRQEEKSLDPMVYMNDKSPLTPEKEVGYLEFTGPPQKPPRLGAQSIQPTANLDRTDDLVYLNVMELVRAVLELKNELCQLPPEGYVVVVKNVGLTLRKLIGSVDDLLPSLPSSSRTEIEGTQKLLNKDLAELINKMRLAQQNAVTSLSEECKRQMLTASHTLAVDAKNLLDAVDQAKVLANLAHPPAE

In the case of `COc1cc2c(Oc3ccc(NS(=O)(=O)c4cc(F)ccc4F)cc3F)ccnc2cc1OCCCN1CCN(C)CC1`, the “Kd(free)” value is > 6.194 µM in [1] and 2.857 µM in series [3]. Further, the Activity in the series on MDA-MB-231 [2] turned out to be 14.3%. The TGI entry in the series with MDA-MB-231 [4] was “Active”.
Regarding `COc1cc2c(Oc3ccc(NS(=O)(=O)c4c(F)cccc4F)cc3F)ccnc2cc1OCCCN1CCN(C)CC1`, the “Kd(free)” value in [5] is 7.63 µM; in series [6] it was 6.928 µM; in [7] it was > 3.674 µM; in [8] it was 9.237 µM; on TGF-beta receptor type-1, 0.205 µM.
As for `COc1cc2c(Oc3ccc(NS(=O)(=O)c4ccccc4C(F)(F)F)cc3F)ccnc2cc1OCCCN1CCN(C)CC1`, the inhibition entry in [9], in series [10], in [11], in [12], in [13] and in series [14] was “Active” each time. The inhibition entry in series [15], in series [16], in series [17], in series [18] and in series [19] was “Active” each time.
For `COc1cc2c(Oc3ccc(NS(=O)(=O)c4cc(F)ccc4F)cc3F)ccnc2cc1OCCCN1CCCC(C)C1` (stereo not drawn), the figures for the Activity entry in [20] and in series [21] were “Non-Toxic” and 40%, respectively. In addition, the T/C in series [22] stood at 118%.
